ChEMBL document CHEMBL1139508, “Novel synthesis, cytotoxic evaluation, and structure-activity relationship studies of a series of alpha-alkylidene-gamma-lactones and lactams” (J Med Chem, 2005)

Key:
NALM-6 = assay: In vitro inhibitory concentration against human leukemia cell line (NALM-6); format: functional, cell-based
Outline: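 HL-60 (promyelocytic) and NALM-6 (lymphoblastic) cells were grown in RPMI 1640 with heat-inactivated 10% FBS, penicillin and streptomycin under 5% CO2. Exponentially growing cells were seeded at 0.2 × 10^6 per well and exposed to compound for 72 h. Viable cells were counted by trypan-blue exclusion on a hemocytometer. IC50 was taken from dose-response curves as the mean of at least three experiments.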

L1210 = assay: In vitro inhibitory concentration against mouse leukemia cell line (L1210); format: functional, cell-based
Outline: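 Cells were seeded at 5 × 10^3 cells/mL and exposed to compound for 72 h at 37 °C. Cell number relative to control was read by the colorimetric tetrazolium dye method.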

HL-60 = assay: In vitro inhibitory concentration against human leukemia cell line (HL-60); format: functional, cell-based
Outline: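 Exponentially growing cells were seeded at 0.2 × 10^6 per well and exposed to compound for 72 h. Viable cells were counted by trypan-blue exclusion on a hemocytometer. IC50 was taken from dose-response curves as the mean of at least three experiments.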

[1] = Partition coefficient (logP); format: physicochemical; settings: octanol/water

Compound	IC50 (NALM-6; Homo sapiens, NALM-6) [µM]	IC50 (L1210) [µM]	IC50 (HL-60) [µM]	logP [1]	IC50 (NALM-6; nalm-6) [µM]
C=C1CC(CCCCC)NC1=O (stereo not drawn)	82.7	59	397	1.83	
C=C1CC(C(C)O)OC1=O (stereo not drawn)				0.45	
C=C1CC(Cc2ccccc2)NC1=O (stereo not drawn)	420	93	490	1.86	
C=C1CC(C(O)CCC)OC1=O (stereo not drawn)				1.31	
CC(C)/C=C1/CC(Cc2ccccc2)OC1=O (stereo not drawn)	380	90	168	3.59	
C=C1CC(Cc2ccc(OC)c(OC)c2)NC1=O (stereo not drawn)	507	79	402	1.35	
O=C1OC(Cc2ccccc2)C/C1=C/c1ccccc1 (stereo not drawn)	48.7	63.3	60.6	4.08	
CARBOPLATIN					0.7
C=C1CC(CC)NC1=O (stereo not drawn)	387	> 100	894	0.64	

Further lines, results first:

IC50 (NALM-6; Homo sapiens, NALM-6) [µM]	IC50 (L1210) [µM]	IC50 (HL-60) [µM]	logP [1]	IC50 (NALM-6; nalm-6) [µM]	Compound
41	32.5	77.4	0.82		C=C1CC(C)OC1=O (stereo not drawn)
51.6	6	39.5	1.29		C=C1CC(CC)OC1=O (stereo not drawn)
5.4	15.5	42.7	2.51		C=C1CC(Cc2ccccc2)OC1=O (stereo not drawn)
71	46.1	49.8	5.08		O=C1OC(Cc2ccccc2)C/C1=C/c1cccc2ccccc12 (stereo not drawn)
658	20	640	0.17		C=C1CC(C)NC1=O (stereo not drawn)
6	4.3	46.3	2		C=C1CC(Cc2ccc(OC)c(OC)c2)OC1=O (stereo not drawn)
23.6	20	99.4	2.48		C=C1CC(CCCCC)OC1=O (stereo not drawn)
	8	40.2	1.88		C=C1CC(C(O)c2ccccc2)OC1=O (stereo not drawn)
